Key:
p-Smad2/3 = experiment: Immunohistochemistry: p-Smads2/3 immunoreactive vessels; assay type: in vivo, rat; conditions: treatment 4h after MCAO, 24h; compared to the saline treatment
In short: (§1)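 Embolic-MCAO male Wistar rats were treated 4 h after stroke onset with one of three regimens: IV tPA (10 mg/kg) alone, tPA plus peptide (0.8 mg/kg/day, IA then SC pump), or saline (n=4–6). Rats were killed 24 h after treatment began. Frozen 8 μm coronal sections (bregma −0.4 to −1.4 mm) were immunostained, and immunoreactive vessels in ischemic brain were counted. One-way ANOVA with Hochberg adjustment was used.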

PAI-1 = experiment: Immunohistochemistry: PAI-1 immunoreactive vessels; assay type: in vivo, rat; conditions: treatment 4h after MCAO, 24h; double immunostaining
In short: as §1

[1] = tested on: rat model of embolic middle cerebral artery occlusion (MCAO); experiment: Incidence of gross hemorrhage on H&E stained coronal sections; assay type: in vivo; conditions: treatment started 4h after MCAO; H&E sections 7 days after MCAO
In short: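 In embolic-MCAO male Wistar rats, treatment began 1 or 4 h after occlusion. The peptide was given at 0.8 mg/kg/day (IA for 2 h, then SC pump for 3 days), with or without IV tPA 10 mg/kg at 4 h. Rats were killed at day 7. Seven H&E coronal sections per animal were scored for blood visible to the unaided eye, expressed as group percentage. Fisher exact test was applied.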

TGF-β1 = experiment: Immunohistochemistry: TGF-β1 immunoreactive vessels; assay type: in vivo, rat; conditions: treatment 4h after MCAO, 24h; compared to the saline treatment
In short: as §1

NF-κB (p65) = experiment: Immunohistochemistry: p65 immunoreactive vessels; assay type: in vivo, rat; conditions: treatment 4h after MCAO, 24h; ipsilateral hemisphere
In short: as §1

[2] = tested on: rat model of embolic middle cerebral artery occlusion (MCAO); experiment: MRI measurement of ischemic lesion; assay type: in vivo; conditions: treatment started 4h after MCAO; MRI at 1, 72 and 144 h after MCAO; n=10/group
In short: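 Rats received IV tPA (10 mg/kg) alone or tPA plus peptide, starting 4 h after embolic MCAO. Imaging was done on a 7 T scanner with T2-weighted and diffusion-weighted images at 1, 72 and 144 h. Ischemic area was taken from the T2 map using a threshold of two SD above the contralateral hemisphere. Groups were compared by one-way ANOVA.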

tissue plasminogen activator [tPA] was tested, and the “density of p-Smads2/3 immunoreactive vessels” value (p-Smad2/3) was “failed to reduce the densities”, the “PAI-1 immunoreactive vessel density” value (PAI-1) was “further increased” and the “incidence of gross hemorrhage” value [1] was 38%. The “density of TGF-β1 immunoreactive vessels” value (TGF-β1) was “failed to reduce the densities”, the p65 immunoreactive vessels (NF-κB (p65)) was “augmented” and the “ischemic lesion by MRI (T2)” value [2] was “increased over 144h”.
